Reference: ChEMBL document CHEMBL4837210 (Eur J Med Chem, 2021)
The source made the active and inactive calls. The rule behind the calls is not given here.

Legend:
Staphylococcus aureus [1] = assay: Antibacterial activity against erythromycin-susceptible Staphylococcus aureus ATCC 25923 assessed as bacterial growth inhibition incubated for 24 hrs by CLSI protocol based broth microdilution method; assay type: functional
Bacillus subtilis [2] = assay: Bactericidal activity against penicillin-susceptible Bacillus subtilis ATCC 9372 measured after 24 hrs by CLSI protocol based method; assay type: functional
Outline: (§1)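 MBC followed on from the 24 h broth microdilution MIC plates. Aliquots from clear wells were spread on tryptic soy agar and incubated aerobically at 37 °C for 24 h. MBC was the minimum concentration giving no colonies.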

Enterococcus faecalis = assay: Antibacterial activity against vancomycin-susceptible Enterococcus faecalis ATCC 29212 assessed as bacterial growth inhibition incubated for 24 hrs by CLSI protocol based broth microdilution method; assay type: functional
Staphylococcus aureus [3] = assay: Antibacterial activity against Staphylococcus aureus assessed as inhibition of bacterial growth measured by broth microdilution method; assay type: functional; conditions: time 24 hrs
Outline: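 Broth microdilution in Mueller Hinton broth. A 0.5 McFarland suspension was diluted tenfold, giving an inoculum of 1.5 × 10⁷ cfu/mL. This was added to 2-fold serial compound dilutions from […]. Plates were incubated aerobically at 37 °C for 24 h. MIC was the lowest concentration with no visible turbidity.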

Enterococcus faecium = assay: Antibacterial activity against vancomycin-resistant Enterococcus faecium ATCC 51559 assessed as bacterial growth inhibition incubated for 24 hrs by CLSI protocol based broth microdilution method; conditions: ATCC 51559, 24 h
Staphylococcus aureus [4] = assay: In vivo antibacterial activity against […] Staphylococcus aureus ATCC 25923 infected in Kunming mouse assessed as reduction in viable bacterial cells at 5 mg/kg, administered 1 hr post bacterial infection and measured after 1 hr post compound treatment; assay type: functional, organism-based
Outline: (§2)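 Kunming mice (~25 g, 6 per group) infected intravenously with 6 × 10⁷ CFU S. aureus ATCC25923 in 0.2 mL saline. About 1 h later, 1, 5 or 25 mg/kg was given intraperitoneally in 0.5 mL vehicle, with linezolid as reference. Orbital blood (100 µL) was taken before and 1 h after treatment, spread on MH agar and counted after 24 h.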

[5] = molecular target: T1, Cell division protein FtsZ (Bacillus subtilis) (UniProt A5Z1V5); assay: Induction of Bacillus subtilis FtsZ polymerization assessed as formation of bundling of FtsZ protofilaments at 10 ug/ml after 20 mins by transmission electron microscopic analysis; conditions: dose 10.0 µg/ml
T1 sequence (whole entry): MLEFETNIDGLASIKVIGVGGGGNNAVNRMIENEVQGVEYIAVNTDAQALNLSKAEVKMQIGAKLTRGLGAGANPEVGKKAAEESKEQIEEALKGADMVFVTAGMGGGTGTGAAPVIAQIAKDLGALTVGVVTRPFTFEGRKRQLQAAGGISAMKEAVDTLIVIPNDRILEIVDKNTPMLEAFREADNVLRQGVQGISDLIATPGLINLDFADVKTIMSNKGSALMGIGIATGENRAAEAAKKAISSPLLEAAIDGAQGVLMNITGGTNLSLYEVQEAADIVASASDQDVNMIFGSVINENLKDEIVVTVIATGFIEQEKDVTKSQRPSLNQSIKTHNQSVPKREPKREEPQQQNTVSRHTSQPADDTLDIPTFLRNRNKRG
Outline: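 B. subtilis FtsZ was incubated with or without compound for 20 min in Tris pH 7.4 polymerization buffer (KCl, MgCl₂, Triton X-100, GTP). Samples were applied to glow-discharged Formvar carbon-coated copper grids for 10 min, negatively stained with 1% phosphotungstic acid for 1 min, air-dried and imaged by TEM.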

Staphylococcus aureus [6] = assay: Ratio of MBC to MIC against erythromycin-susceptible Staphylococcus aureus ATCC 25923; assay type: functional
Outline: (§3)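 MBC/MIC ratio from the broth microdilution MIC (24 h, 37 °C, MH broth) and the MBC (clear wells subcultured on tryptic soy agar, 24 h). A ratio ≤4 is read as bactericidal per CLSI.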

Staphylococcus aureus [7] = assay: Bactericidal activity against penicillin-resistant Staphylococcus aureus measured after 24 hrs by CLSI protocol based method; assay type: functional
Outline: (§4)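 MBC after broth microdilution. After 24 h, aliquots from clear wells were plated on tryptic soy agar and incubated aerobically 24 h at 37 °C. MBC was the lowest concentration giving no colonies.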

[8] = system: Staphylococcus epidermidis; assay: Antibacterial activity against penicillin-resistant Staphylococcus epidermidis assessed as inhibition of bacterial growth measured by broth microdilution method; assay type: functional; conditions: time 24 hrs
Pseudomonas aeruginosa = assay: Inhibition of biofilm formation in Pseudomonas aeruginosa ATCC 27853 at 64 ug/ml incubated for 18 hrs by crystal violet staining based method; assay type: functional, organism-based; conditions: dose 64.0 µg/ml
Outline: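 P. aeruginosa ATCC27853 was grown overnight in MH medium, washed and diluted to OD₆₂₀ 0.05, grown to mid-log (OD₆₂₀ 0.3–0.5), then rediluted to 0.05. Cultures were grown statically with compound at 37 °C for 18 h. Wells were washed with PBS, fixed in methanol for 15 min and stained with 0.1% crystal violet for 30 min. Stain was solubilized in 1% SDS and read at A540, in triplicate.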

Streptococcus pyogenes = assay: Antibacterial activity against erythromycin-susceptible Streptococcus pyogenes clinical isolate 1 assessed as bacterial growth inhibition incubated for 24 hrs by CLSI protocol based broth microdilution method; assay type: functional
Bacillus pumilus = assay: Bactericidal activity against penicillin-susceptible Bacillus pumilus CMCC 63202 measured after 24 hrs by CLSI protocol based method; assay type: functional; outline: as §1
Staphylococcus aureus [9] = assay: Bactericidal activity against methicillin-resistant Staphylococcus aureus ATCC 43300 measured after 24 hrs by CLSI protocol based method; assay type: functional; outline: as §4
Staphylococcus aureus [10] = assay: In vivo antibacterial activity against […] Staphylococcus aureus ATCC 25923 infected in Kunming mouse assessed as reduction in bacterial load at 1 mg/kg, administered 1 hr post bacterial infection and measured after 1 hr post compound treatment; assay type: functional, organism-based; outline: as §2
Bacillus subtilis [11] = assay: Ratio of MBC to MIC against penicillin-susceptible Bacillus subtilis ATCC 9372; assay type: functional
Outline: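 Ratio of MBC to MIC, both measured by broth microdilution in MH broth (37 °C, 24 h); MBC was scored by subculturing clear wells onto tryptic soy agar for 24 h. Following CLSI, a ratio of 4 or less counts as bactericidal.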

Staphylococcus aureus [12] = assay: Ratio of MBC to MIC against penicillin-resistant Staphylococcus aureus; assay type: functional; outline: as §3
[13] = system: Staphylococcus epidermidis; assay: Ratio of MBC to MIC against penicillin-resistant Staphylococcus epidermidis; assay type: functional; outline: as §3
[14] = molecular target: T1, Cell division protein FtsZ (Bacillus subtilis); assay: Induction of Bacillus subtilis FtsZ polymerization by fluorescence spectrophotometry; conditions: dose 2.5-10 µg/ml, time 800.0 sec
Outline: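 Light scattering of B. subtilis FtsZ in 20 mM Tris pH 7.4 with 20 mM KCl, 5 mM MgCl₂ and 0.01% Triton X-100. Protein was preincubated in a cuvette with vehicle (2% DMSO) or compound. GTP was added last (2 mM final), and scattering at excitation 411 nm / emission 430 nm was followed for 800 s.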

Staphylococcus aureus [15] = assay: Antibacterial activity against penicillin-resistant Staphylococcus aureus assessed as inhibition of bacterial growth measured by broth microdilution method; assay type: functional; conditions: time 24 hrs
Outline: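 Broth microdilution MIC. A 0.5 McFarland suspension was diluted 10-fold and added at 1.5 × 10⁷ cfu/mL to 2-fold dilutions (0.125–64) in Mueller Hinton broth. Incubated aerobically 24 h at 37 °C. MIC was the lowest concentration with no visible turbidity.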

## C[n+]1c2ccccc2c(/C=C/c2ccc(C(C)(C)C)cc2)c2ccccc21.[I-]
Staphylococcus aureus [1]
  MIC: 0.5 µg/mL
Bacillus subtilis [2]
  MBC: 0.5 µg/mL
Enterococcus faecalis
  MIC: 2 µg/mL
Staphylococcus aureus [3]
  MIC: 0.5 µg/mL
Enterococcus faecium
  MIC: 2 µg/mL
Staphylococcus aureus [4]
  Activity: Active
[5]
  Activity: Active
Staphylococcus aureus [6]
  Ratio: 4
Staphylococcus aureus [7]
  MBC: 4 µg/mL
[8]
  MIC: 1 µg/mL
Pseudomonas aeruginosa
  inhibition: inactive
Streptococcus pyogenes
  MIC: < 0.125 µg/mL
Bacillus pumilus
  MBC: 2 µg/mL
Staphylococcus aureus [9]
  MBC: 4 µg/mL
Staphylococcus aureus [10]
  Activity: inactive
Bacillus subtilis [11]
  Ratio: 2
Staphylococcus aureus [12]
  Ratio: 2
[13]
  Ratio: 1
[14]
  Activity: Dose-Dependent Effect
Staphylococcus aureus [15]
  MIC: 2 µg/mL
